Laboratory results reported in ChEMBL document CHEMBL1129059, “Antitumor properties of some 2-[(dimethylamino)methyl]phenylgold(III) complexes” (J Med Chem, 1996).
Values joined by “and” are separate entries in the source; they are usually repeats but may differ in a detail not shown here. Identical values can stand only once.

Legend:
Mus musculus [1] = assay: Compound was evaluated for antitumor activity (RTV) in HT1376 carcinoma Xenograft, at a dosage 6.25 mg/kg on day 7.; type: functional, organism-based; design: dose 6.25 mg/kg
Outline: (§1)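 HT1376 tumor fragments implanted subcutaneously in nude mice flanks; mice with established palpable tumors randomized into groups of 6 (controls 10). Compounds given intraperitoneally as suspensions in 0.5% carboxymethylcellulose in 0.9% saline, on days 0, 7, 14 and 21. Tumor dimensions on days 0, 7, 14, 21, 28. RTV = 100(mean tumor volume at assessment)/(mean start volume).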

Mus musculus [2] = assay: Compound was evaluated for antitumor activity (T/C) in HT1376 carcinoma Xenograft, at a dosage 12.5 mg/kg on day 21; type: functional, organism-based; design: dose 12.5 mg/kg
Outline: (§2)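 Subcutaneous HT1376 xenografts in nude mice, 6 per treated group and 10 controls. Intraperitoneal dosing as suspensions in 0.5% carboxymethylcellulose/0.9% saline on days 0, 7, 14, 21; tumors measured weekly to day 28. T/C = RTV of treated group / RTV of untreated control group; significance by t-test at the 5% level.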

Mus musculus [3] = assay: Compound was evaluated for antitumor activity (T/C) in PNX/109/TC carcinoma Xenograft, at a dosage 10 mg/kg on day 14; type: functional, organism-based; design: dose 10 mg/kg
Outline: (§3)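 PNX/109/TC (CH1) ovarian tumor fragments implanted subcutaneously in the flanks of nude mice. Once tumors were palpable, mice were randomized into 6 per treated group and 10 controls. Dosing was ip in arachis oil on days 0, 7, 14 and 21, at the MTD and two 2-fold dilutions, with tumor dimensions taken on days 0, 7, 14, 21 and 28. T/C is treated RTV over control RTV, with RTV relative to start volume.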

Mus musculus [4] = assay: Compound was evaluated for antitumor activity (T/C) in PNX/109/TC carcinoma Xenograft, at a dosage 10 mg/kg on day 7; type: functional, organism-based; design: dose 10 mg/kg; outline: as §3
Mus musculus [5] = assay: Compound was evaluated for antitumor activity (RTV) in HT1376 carcinoma Xenograft, at a dosage 25 mg/kg on day 14; type: functional, organism-based; design: dose 25 mg/kg; outline: as §1
Mus musculus [6] = assay: Compound was evaluated for antitumor activity (T/C) in HT1376 carcinoma Xenograft, at a dosage 12.5 mg/kg on day 14; type: functional, organism-based; design: dose 12.5 mg/kg; outline: as §2
Mus musculus [7] = assay: Compound was evaluated for antitumor activity (T/C) in PNX/109/TC carcinoma Xenograft, at a dosage 5 mg/kg on day 28; type: functional, organism-based; design: dose 5 mg/kg; outline: as §3
Mus musculus [8] = assay: Compound was evaluated for antitumor activity (RTV) in PNX/109/TC carcinoma Xenograft, at a dosage 5 mg/kg on day 21; type: functional, organism-based; design: dose 5 mg/kg
Outline: (§4)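 PXN/109/TC (CH1) ovarian tumor fragments implanted subcutaneously in nude mice flanks; established palpable tumors, groups of 6 (controls 10). Dosed intraperitoneally as suspension in arachis oil on days 0, 7, 14, 21. Tumors measured days 0, 7, 14, 21, 28. RTV = 100(mean tumor volume at assessment)/(mean start volume).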

Mus musculus [9] = assay: Compound was evaluated for antitumor activity (RTV) in HT1376 carcinoma Xenograft, at a dosage 6.25 mg/kg on day 21; type: functional, organism-based; design: dose 6.25 mg/kg; outline: as §1
Mus musculus [10] = assay: Compound was evaluated for antitumor activity (RTV) in HT1376 carcinoma Xenograft, at a dosage 25 mg/kg on day 28; type: functional, organism-based; design: dose 25 mg/kg; outline: as §1
Mus musculus [11] = assay: Compound was evaluated for antitumor activity (RTV) in HT1376 carcinoma Xenograft, at a dosage 12.5 mg/kg on day 7; type: functional, organism-based; design: dose 12.5 mg/kg; outline: as §1
Mus musculus [12] = assay: Compound was evaluated for antitumor activity (RTV) in PNX/109/TC carcinoma Xenograft, at a dosage 10 mg/kg on day 7; type: functional, organism-based; design: dose 10 mg/kg; outline: as §4
Mus musculus [13] = assay: Compound was evaluated for antitumor activity (T/C) in HT1376 carcinoma Xenograft, at a dosage 25 mg/kg on day 21; type: functional, organism-based; design: dose 25 mg/kg; outline: as §2
Mus musculus [14] = assay: Compound was evaluated for antitumor activity (T/C) in PNX/109/TC carcinoma Xenograft, at a dosage 10 mg/kg on day 21; type: functional, organism-based; design: dose 10 mg/kg; outline: as §3
Mus musculus [15] = assay: Compound was evaluated for antitumor activity (RTV) in HT1376 carcinoma Xenograft, at a dosage 6.25 mg/kg on day 14; type: functional, organism-based; design: dose 6.25 mg/kg; outline: as §1
Mus musculus [16] = assay: Compound was evaluated for antitumor activity (RTV) in HT1376 carcinoma Xenograft, at a dosage 25 mg/kg on day 7; type: functional, organism-based; design: dose 25 mg/kg; outline: as §1
Mus musculus [17] = assay: Compound was evaluated for antitumor activity (T/C) in PNX/109/TC carcinoma Xenograft, at a dosage 20 mg/kg on day 28; type: functional, organism-based; design: dose 20 mg/kg; outline: as §3
Mus musculus [18] = assay: Compound was evaluated for antitumor activity (T/C) in HT1376 carcinoma Xenograft, at a dosage 6.25 mg/kg on day 7; type: functional, organism-based; design: dose 6.25 mg/kg
Outline: (§5)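 Nude mice carrying subcutaneous flank HT1376 fragments; treatment began once tumors were established and palpable, randomized into groups of 6 treated and 10 control mice. Dosing was ip as a suspension in 0.5% carboxymethylcellulose in 0.9% saline on days 0, 7, 14 and 21, at the MTD and two 2-fold dilutions. Tumors were measured on days 0-28. RTV = 100(mean volume at assessment)/(mean start volume); T/C = treated RTV/control RTV.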

Mus musculus [19] = assay: Compound was evaluated for antitumor activity (T/C) in PNX/109/TC carcinoma Xenograft, at a dosage 20 mg/kg on day 21; type: functional, organism-based; design: dose 20 mg/kg; outline: as §3
Mus musculus [20] = assay: Compound was evaluated for antitumor activity (T/C) in HT1376 carcinoma Xenograft, at a dosage 25 mg/kg on day 14; type: functional, organism-based; design: dose 25 mg/kg; outline: as §2
Mus musculus [21] = assay: Compound was evaluated for antitumor activity (T/C) in PNX/109/TC carcinoma Xenograft, at a dosage 10 mg/kg on day 28; type: functional, organism-based; design: dose 10 mg/kg; outline: as §3
Mus musculus [22] = assay: Compound was evaluated for antitumor activity (RTV) in HT1376 carcinoma Xenograft, at a dosage 6.25 mg/kg on day 28; type: functional, organism-based; design: dose 6.25 mg/kg; outline: as §1
Mus musculus [23] = assay: Compound was evaluated for antitumor activity (T/C) in HT1376 carcinoma Xenograft, at a dosage 6.25 mg/kg on day 21; type: functional, organism-based; design: dose 6.25 mg/kg; outline: as §5
Mus musculus [24] = assay: Compound was evaluated for antitumor activity (RTV) in PNX/109/TC carcinoma Xenograft, at a dosage 5 mg/kg fon day 7; type: functional, organism-based; design: dose 5 mg/kg; outline: as §4
Mus musculus [25] = assay: Compound was evaluated for antitumor activity (T/C) in HT1376 carcinoma Xenograft, at a dosage 12.5 mg/kg on day 7; type: functional, organism-based; design: dose 12.5 mg/kg; outline: as §2
Mus musculus [26] = assay: Compound was evaluated for antitumor activity (T/C) in HT1376 carcinoma Xenograft, at a dosage 12.5 mg/kg on day 28; type: functional, organism-based; design: dose 12.5 mg/kg; outline: as §2
[27] = Range is evaluated. (Highest IC50/Lowest IC50); type: functional
Mus musculus [28] = assay: Compound was evaluated for antitumor activity (RTV) in HT1376 carcinoma Xenograft, at a dosage 12.5 mg/kg on day 28; type: functional, organism-based; design: dose 12.5 mg/kg; outline: as §1
Mus musculus [29] = assay: Compound was evaluated for antitumor activity (RTV) in PNX/109/TC carcinoma Xenograft, at a dosage 20 mg/kg on day 21; type: functional, organism-based; design: dose 20 mg/kg; outline: as §4
Mus musculus [30] = assay: Compound was evaluated for antitumor activity (RTV) in HT1376 carcinoma Xenograft, at a dosage 25 mg/kg on day 21; type: functional, organism-based; design: dose 25 mg/kg; outline: as §1
Mus musculus [31] = assay: Compound was evaluated for antitumor activity (RTV) in PNX/109/TC carcinoma Xenograft, at a dosage 20 mg/kg on day 28; type: functional, organism-based; design: dose 20 mg/kg; outline: as §4
Mus musculus [32] = assay: Compound was evaluated for antitumor activity (RTV) in PNX/109/TC carcinoma Xenograft, at a dosage 5 mg/kg on day 28; type: functional, organism-based; design: dose 5 mg/kg; outline: as §4
Mus musculus [33] = assay: Compound was evaluated for antitumor activity (RTV) in PNX/109/TC carcinoma Xenograft, at a dosage 10 mg/kg on day 14; type: functional, organism-based; design: dose 10 mg/kg; outline: as §4

Acetato[2-(dimethylamino)methyl]phenyl-C,N]gold-(III)
RTV (Mus musculus [1]): 379
T/C (Mus musculus [2]): 0.77
T/C (Mus musculus [3]): 0.9
T/C (Mus musculus [4]): 0.76
RTV (Mus musculus [5]): 454
T/C (Mus musculus [6]): 0.98
T/C (Mus musculus [7]): 1.08
RTV (Mus musculus [8]): 423
RTV (Mus musculus [9]): 953
RTV (Mus musculus [10]): 870
RTV (Mus musculus [11]): 212
RTV (Mus musculus [12]): 173
T/C (Mus musculus [13]): 0.76
T/C (Mus musculus [14]): 1.03
RTV (Mus musculus [15]): 724
RTV (Mus musculus [16]): 258
T/C (Mus musculus [17]): 0.77
T/C (Mus musculus [18]): 1.37
T/C (Mus musculus [19]): 0.51
T/C (Mus musculus [20]): 0.9
T/C (Mus musculus [21]): 1.34
RTV (Mus musculus [22]): 1670
T/C (Mus musculus [23]): 1.07
RTV (Mus musculus [24]): 160
T/C (Mus musculus [25]): 0.77
T/C (Mus musculus [26]): 0.75
Range [27]: 21.6 and 31
RTV (Mus musculus [28]): 1080
RTV (Mus musculus [29]): 258
RTV (Mus musculus [30]): 671
RTV (Mus musculus [31]): 481
RTV (Mus musculus [32]): 673
RTV (Mus musculus [33]): 316
